Values after ≈ are worked out from the molar mass of the structure shown.
Tests used:
Escherichia coli [1] = test: Antibacterial activity against 10^4 CFU Escherichia coli ATCC 25922 after 18 hrs by CLSI agar dilution method; type: functional; conditions: ATCC 25922, 18 h
Enterococcus faecalis [2] = test: Ratio of levofloxacin MIC to compound MIC for Enterococcus faecalis; type: functional
In short: (§1)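 MICs were measured by agar dilution on plates carrying serial twofold dilutions from […] down to 0.03. Plates were inoculated with 10⁴ cfu and incubated at 35 °C for 18 h. MIC was taken as the lowest concentration giving no visible growth. The ratio is the reference quinolone MIC divided by the test compound MIC for the same strain.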

Escherichia coli [3] = test: Antibacterial activity against 10^4 CFU Escherichia coli 08-21 after 18 hrs by CLSI agar dilution method; type: functional; conditions: 08-21, 18 h
Enterococcus faecalis [4] = test: Ratio of gemifloxacin MIC to compound MIC for Enterococcus faecalis; type: functional; in short: as §1
Enterococcus faecalis [5] = test: Antibacterial activity against 10^4 CFU Enterococcus faecalis 08-12 after 18 hrs by CLSI agar dilution method; type: functional; conditions: 08-12, 18 h
[6] = test system: Staphylococcus epidermidis; test: Ratio of levofloxacin MIC to compound MIC for methicillin-sensitive Staphylococcus epidermidis 09-6; type: functional; in short: as §1
Staphylococcus aureus [7] = test: Antibacterial activity against 10^4 CFU methicillin-resistant Staphylococcus aureus 08-1 after 18 hrs by CLSI agar dilution method; type: functional; conditions: 08-1, 18 h
Enterococcus faecium [8] = test: Antibacterial activity against 10^4 CFU Enterococcus faecium 06-7 after 18 hrs by CLSI agar dilution method; type: functional; conditions: 06-7, 18 h
Pseudomonas aeruginosa [9] = test: Antibacterial activity against 10^4 CFU Pseudomonas aeruginosa ATCC 27853 after 18 hrs by CLSI agar dilution method; type: functional; conditions: ATCC 27853, 18 h
Klebsiella pneumoniae [10] = test: Antibacterial activity against 10^4 CFU Klebsiella pneumoniae 09-22 after 18 hrs by CLSI agar dilution method; type: functional; conditions: 09-22, 18 h
Klebsiella pneumoniae [11] = test: Antibacterial activity against 10^4 CFU Klebsiella pneumoniae 09-23 after 18 hrs by CLSI agar dilution method; type: functional; conditions: 09-23, 18 h
Enterococcus faecalis [12] = test: Antibacterial activity against 10^4 CFU Enterococcus faecalis 08-10 after 18 hrs by CLSI agar dilution method; type: functional; conditions: 08-10, 18 h
Streptococcus pneumoniae [13] = test: Antibacterial activity against 10^4 CFU Streptococcus pneumoniae 08-4 after 18 hrs by CLSI agar dilution method; type: functional; conditions: 08-4, 18 h
Staphylococcus aureus [14] = test: Antibacterial activity against 10^4 CFU methicillin-sensitive Staphylococcus aureus 08-1 after 18 hrs by CLSI agar dilution method; type: functional; conditions: 08-1, 18 h
Enterococcus faecium [15] = test: Antibacterial activity against 10^4 CFU Enterococcus faecium 08-2 after 18 hrs by CLSI agar dilution method; type: functional; conditions: 08-2, 18 h
Pseudomonas aeruginosa [16] = test: Antibacterial activity against 10^4 CFU Pseudomonas aeruginosa 09-32 after 18 hrs by CLSI agar dilution method; type: functional; conditions: 09-32, 18 h
[17] = test system: Staphylococcus epidermidis; test: Antibacterial activity against 10^4 CFU methicillin-resistant Staphylococcus epidermidis 09-2 after 18 hrs by CLSI agar dilution method; type: functional; conditions: 09-2, 18 h
Streptococcus pneumoniae [18] = test: Ratio of levofloxacin MIC to compound MIC for Streptococcus pneumoniae 08-4; type: functional; in short: as §1
[19] = Cytotoxicity against MDCK cells after 48 hrs by CPE assay; type: cell-based, Canis lupus familiaris; conditions: dog
In short: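 MDCK cells kept in Minimum Essential Medium with Earle's salt plus 10% fetal bovine serum at 37 °C, 5% CO₂. […] Medium then replaced by assay medium with or without compound. After 48 h exposure, viability read by CPE assay. CC₅₀ calculated by Reed–Muench analysis.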

Staphylococcus aureus [20] = test: Antibacterial activity against 10^4 CFU Staphylococcus aureus ATCC 25923 after 18 hrs by CLSI agar dilution method; type: functional; conditions: ATCC 25923, 18 h
Enterococcus faecalis [21] = test: Ratio of gatifloxacin MIC to compound MIC for Enterococcus faecalis; type: functional; in short: as §1
[22] = test system: Staphylococcus epidermidis; test: Antibacterial activity against 10^4 CFU methicillin-sensitive Staphylococcus epidermidis 09-6 after 18 hrs by CLSI agar dilution method; type: functional; conditions: 09-6, 18 h

| Compound | MIC (Escherichia coli [1]) [µg/mL] | MIC (Escherichia coli [3]) [µg/mL] | MIC (Enterococcus faecalis [5]) [µg/mL] | MIC (Staphylococcus aureus [7]) [µg/mL] | MIC (Enterococcus faecium [8]) [µg/mL] | MIC (Pseudomonas aeruginosa [9]) [µg/mL] | MIC (Klebsiella pneumoniae [10]) [µg/mL] | MIC (Klebsiella pneumoniae [11]) [µg/mL] | MIC (Enterococcus faecalis [12]) [µg/mL] | MIC (Streptococcus pneumoniae [13]) [µg/mL] | MIC (Staphylococcus aureus [14]) [µg/mL] | MIC (Enterococcus faecium [15]) [µg/mL] | MIC (Pseudomonas aeruginosa [16]) [µg/mL] | MIC [17] [µg/mL] | CC50 at 48 h [19] [µM] | MIC (Staphylococcus aureus [20]) [µg/mL] | MIC [22] [µg/mL] | also measured |
| --- | --- | --- | --- | --- | --- | --- | --- | --- | --- | --- | --- | --- | --- | --- | --- | --- | --- | --- |
| CO/N=C1\CN(c2c(F)cc3c(=O)c(C(=O)O)cn(C4CC4)c3c2OC)CCC1(C)N (configuration not stated) | > 128 | > 128 | 1 (≈ 2.31 µM) | 0.25 (≈ 0.578 µM) | > 128 | 16 (≈ 37 µM) | > 128 | > 128 | 1 (≈ 2.31 µM) | 0.5 (≈ 1.16 µM) | 0.25 (≈ 0.578 µM) | > 128 | 8 (≈ 18.5 µM) | 0.25 (≈ 0.578 µM) | 729 | 0.125 (≈ 0.289 µM) | 0.25 (≈ 0.578 µM) | Ratio (Enterococcus faecalis [2]): 4; Ratio (Enterococcus faecalis [4]): 4; Ratio [6]: 16; Ratio (Streptococcus pneumoniae [18]): 4; Ratio (Enterococcus faecalis [21]): 4 |
| CO/N=C1\CN(c2c(F)cc3c(=O)c(C(=O)O)cn4c3c2OC[C@@H]4C)CCC1(C)N (some centres not stated) | 128 (≈ 306 µM) | > 128 | > 128 | 0.25 (≈ 0.597 µM) | > 128 | 8 (≈ 19.1 µM) | 2 (≈ 4.78 µM) | > 128 | 16 (≈ 38.2 µM) | 0.25 (≈ 0.597 µM) | 0.25 (≈ 0.597 µM) | > 128 | 128 (≈ 306 µM) | 0.25 (≈ 0.597 µM) | 1510 | 0.25 (≈ 0.597 µM) | 0.25 (≈ 0.597 µM) |  |
| COc1c(N2CCNC(C)C2)c(F)cc2c(=O)c(C(=O)O)cn(C3CC3)c12 (configuration not stated) [GATIFLOXACIN] | 4 (≈ 10.7 µM) | 8 (≈ 21.3 µM) | 4 (≈ 10.7 µM) | 0.25 (≈ 0.666 µM) | 4 (≈ 10.7 µM) | 1 (≈ 2.66 µM) | 0.25 (≈ 0.666 µM) | 2 (≈ 5.33 µM) | 8 (≈ 21.3 µM) | 0.25 (≈ 0.666 µM) | 0.06 (≈ 0.16 µM) | 2 (≈ 5.33 µM) | 16 (≈ 42.6 µM) | 0.25 (≈ 0.666 µM) | 396 | 0.06 (≈ 0.16 µM) | 0.25 (≈ 0.666 µM) |  |
| CCO/N=C1\CN(c2c(F)cc3c(=O)c(C(=O)O)cn(C4CC4)c3c2OC)CCC1(C)N (configuration not stated) | 128 (≈ 287 µM) | > 128 | 128 (≈ 287 µM) | 0.25 (≈ 0.56 µM) | 128 (≈ 287 µM) | 4 (≈ 8.96 µM) | 1 (≈ 2.24 µM) | > 128 | 1 (≈ 2.24 µM) | 0.25 (≈ 0.56 µM) | 0.25 (≈ 0.56 µM) | 64 (≈ 143 µM) | 0.5 (≈ 1.12 µM) | 0.25 (≈ 0.56 µM) | 280 | 0.25 (≈ 0.56 µM) | 0.25 (≈ 0.56 µM) |  |
| CCO/N=C1\CN(c2c(F)cc3c(=O)c(C(=O)O)cn(CC)c3c2F)CCC1(C)N (configuration not stated) | > 128 | > 128 | > 128 | 0.25 (≈ 0.592 µM) | > 128 | 4 (≈ 9.47 µM) | > 128 | > 128 | 4 (≈ 9.47 µM) | 0.25 (≈ 0.592 µM) | 0.25 (≈ 0.592 µM) | > 128 | 64 (≈ 152 µM) | 0.25 (≈ 0.592 µM) | 592 | 0.25 (≈ 0.592 µM) | 0.25 (≈ 0.592 µM) |  |
| CCO/N=C1\CN(c2nc3c(cc2F)c(=O)c(C(=O)O)cn3-c2ccc(F)cc2F)CCC1(C)N (configuration not stated) | 16 (≈ 32.7 µM) | 32 (≈ 65.4 µM) | 32 (≈ 65.4 µM) | 2 (≈ 4.09 µM) | > 128 | 4 (≈ 8.17 µM) | 32 (≈ 65.4 µM) | 32 (≈ 65.4 µM) | 8 (≈ 16.3 µM) | 0.25 (≈ 0.511 µM) | 0.25 (≈ 0.511 µM) | 64 (≈ 131 µM) | 0.5 (≈ 1.02 µM) | 0.25 (≈ 0.511 µM) | 128 | 0.25 (≈ 0.511 µM) | 0.25 (≈ 0.511 µM) |  |

Reference: ChEMBL document CHEMBL1781961, “Synthesis and in vitro antibacterial activity of 7-(3-alkoxyimino-4-amino-4-methylpiperidin-1-yl) fluoroquinolone derivatives” (Eur J Med Chem, 2011)
